# Assay results collected from several papers.
# Each line is one published result; the experiments were not run side by side.
# AKT1: RAC-alpha serine/threonine-protein kinase (AKT1, Homo sapiens, UniProt P31749)
# CXCR4: C-X-C chemokine receptor type 4 (CXCR4, Homo sapiens, UniProt P61073)
# PLA2G5: Phospholipase A2 group V (PLA2G5, Homo sapiens, UniProt P39877)
# MDH2: Malate dehydrogenase, mitochondrial (MDH2, Sus scrofa, UniProt P00346)
# CDK9 with cyclin T1: Cyclin-dependent kinase 9, with cyclin T1 (CDK9, Homo sapiens, UniProt P50750)
# NTRK3: NT-3 growth factor receptor (NTRK3, Homo sapiens, UniProt Q16288)
# CYP2C9: Cytochrome P450 2C9 (CYP2C9, Homo sapiens, UniProt P11712)
SMILES,target,read-out,mode,technique,notes,IC50
CC1=C(/C=C/C(C)=C/C=C/C(C)=C/C(=O)O)C(C)(C)CCC1,"Prothrombin (Rattus norvegicus, UniProt P18292)",enzyme activity,inhibitor,,,163 µM
CC(C)(C)n1nc(-c2cnc3cc(OC4CC4)ccc3c2)c(C(N)=O)c1N,AKT1,cell-free assay,,,,> 10 µM
NC(=O)c1ccc[n+]([C@@H]2O[C@H](COP(=O)([O-])OP(=O)(O)OC[C@H]3O[C@@H](n4cnc5c(N)ncnc54)[C@H](O)[C@@H]3O)[C@@H](O)[C@H]2O)c1,"Poly [ADP-ribose] polymerase tankyrase-1 (TNKS, Homo sapiens, UniProt O95271)",enzyme activity,inhibitor,,,395 µM
CCc1ccc(NC(=O)c2nc(S(C)(=O)=O)ncc2N(Cc2ccccc2)Cc2ccco2)cc1,CXCR4,β-arrestin recruitment,antagonist,,,13 µM
CC(=O)c1ccc(N=Nc2c(C(=O)O)cc(O)c(O)c2O)cc1,PLA2G5,enzyme activity,inhibitor,Ellman,,7.15 µM
CC(=O)NS(=O)(=O)c1ccc(NC(=O)C=CC(=O)O)cc1,"Dipeptidyl peptidase 4 (DPP4, Homo sapiens, UniProt P27487)",enzyme activity,inhibitor,fluorescence,,59.3 µM
c1ccc(-n2cc(CCN(Cc3nc(C4CC4)no3)Cc3nc(C4CC4)no3)cn2)cc1,CXCR4,β-arrestin recruitment,,,,200 µM
COc1ccc(S(=O)(=O)Nc2ccc3oc(-c4ccc(NC(=O)c5cccc(C)c5[N+](=O)[O-])cc4)nc3c2)cc1,MDH2,enzyme activity,inhibitor,,,> 62.5 µM
CC(C)(C)n1nc(-c2ccc3nc(OC4CC4)ccc3c2)c(C(N)=O)c1N,"Calcium/calmodulin-dependent protein kinase kinase 2 (CAMKK2, Homo sapiens, UniProt Q96RR4)",cell-free assay,,,,> 10 µM
COc1ccc(S(=O)(=O)Nc2ccc(-c3nc4cc(NS(=O)(=O)c5ccc(OC)cc5)ccc4o3)cc2)cc1,MDH2,enzyme activity,inhibitor,,,> 62.5 µM
O=c1cc(-c2ccccc2)oc2ccc3ccccc3c12,CDK9 with cyclin T1,enzyme activity,inhibitor,ADP detection,,> 10 µM
Nn1cnnc1O,"DNA dC->dU-editing enzyme APOBEC-3A (Homo sapiens, UniProt P31941)",enzyme activity,inhibitor,,,> 100 µM
Cc1ccc(C(=O)Nc2ccc(Oc3cc4cnn(C)c4cc3-c3cn[nH]c3)c(F)c2)c(=O)n1-c1ccc(F)cc1,"Tyrosine-protein kinase Mer (MERTK, Homo sapiens, UniProt Q12866)",cell growth or viability,,ATP luminescence,,0.01 µM
CCn1ncc2c1-c1cnc(N)c(c1)O[C@H](C)c1cc(F)ccc1-c1nn(C)nc1C2,NTRK3,enzyme activity,inhibitor,,,0.19 µM
O=S(=O)(Nc1ccc(-c2nc3cc(NS(=O)(=O)c4ccc(F)cc4)ccc3o2)cc1)c1ccc(F)cc1,MDH2,enzyme activity,inhibitor,,,> 62.5 µM
N=C(N)NCCCC[C@@H]1NC(=O)CCSSC[C@@H](C(N)=O)NC(=O)[C@@H]2CCCN2C(=O)[C@H](Cc2c[nH]c3ccccc23)NC(=O)[C@H](CC(=O)O)NC(=O)CNC1=O,CXCR4,β-arrestin recruitment,antagonist,,,> 30 µM
O=S(=O)(Nc1ccc(-c2nc3cc(NS(=O)(=O)c4ccc(Br)cc4)ccc3o2)cc1)c1ccc(Br)cc1,MDH2,enzyme activity,inhibitor,,,> 62.5 µM
CCc1ccc(OCc2nnc(SCc3nc(C)no3)n2Cc2ccccc2)cc1,CXCR4,β-arrestin recruitment,,,,50 µM
C/C(=C\C(=O)OCCCCCCCCC(=O)O)C[C@@H]1OC[C@H](C[C@@H]2O[C@H]2[C@@H](C)[C@H](C)O)[C@@H](O)[C@H]1O,CXCR4,calcium signal,antagonist,,,> 100 µM
CCN1CCN(Cc2ccc(NC(=O)c3ccc(C)c(NC(=O)c4cncc(-c5cccs5)c4)c3)cc2C(F)(F)F)CC1,"Ephrin type-A receptor 2 (EPHA2, Homo sapiens, UniProt P29317)",enzyme activity,inhibitor,ADP detection,,0.419 µM
O=C(O)/C=C/c1ccc(O)c(O)c1,PLA2G5,enzyme activity,inhibitor,Ellman,,26.8 µM
CC/C(=N\NC(=O)C(C)Nc1ccccc1)c1ccc(O)c(C)c1O (stereo not drawn),"Serine/threonine-protein kinase Sgk2 (SGK2, Homo sapiens, UniProt Q9HBY8)",enzyme activity,inhibitor,,,0.0117 µM
Cc1cnc(-c2ccc(-c3ccc(NC(=O)Nc4c(F)cc(F)cc4F)cc3F)c3c2C(=O)NC3)[nH]1,NTRK3,enzyme activity,inhibitor,,,0.0007 µM
COc1ccc2c(Oc3ccc4c(C(=O)Nc5ccccc5N)cccc4c3)ccnc2c1,AKT1,enzyme activity,inhibitor,,,> 0.5 µM
O=S(=O)(Nc1ccc(-c2nc3cc(NS(=O)(=O)c4ccc(C(F)(F)F)cc4)ccc3o2)cc1)c1ccc(C(F)(F)F)cc1,MDH2,enzyme activity,inhibitor,,,> 62.5 µM
NCc1ccc(Nc2ncc(F)c(Nc3ccccc3)n2)cc1,"Activin receptor type-1 (ACVR1, Homo sapiens, UniProt Q04771)",enzyme activity,inhibitor,,lysate,> 10 µM
O=C(Nc1ccn(Cc2ccc(O)cc2C(F)(F)F)n1)c1c(F)cccc1F,"Voltage-dependent T-type calcium channel subunit alpha-1H (CACNA1H, Homo sapiens, UniProt O95180)",ion current,inhibitor,,,> 10 µM
O=c1cc(-c2ccccc2)oc2c1ccc1ccccc12,CDK9 with cyclin T1,enzyme activity,inhibitor,ADP detection,,> 100 µM
CCS(=O)(=O)c1ncc(N(Cc2ccccc2)Cc2ccco2)c(C(=O)Nc2ccccc2F)n1,CXCR4,β-arrestin recruitment,antagonist,,,50 µM
COc1cc(/C=C/C(=O)c2ccc(NC(=O)c3ccccc3CN3C(=O)c4ccccc4C3=O)cc2)cc(OC)c1OC,"Tubulin beta-5 chain (TUBB, Homo sapiens, UniProt P07437)",tubulin polymerisation,inhibitor,ELISA,,2.32 µM
CS(=O)(=O)c1ncc(N(Cc2ccccc2)Cc2ccco2)c(C(=O)Nc2ccccc2Cl)n1,CXCR4,β-arrestin recruitment,antagonist,,,40 µM
COc1ccc(S(=O)(=O)Nc2ccc3oc(-c4ccc(NC(=O)c5ccc(Cl)s5)cc4)nc3c2)cc1,MDH2,enzyme activity,inhibitor,,,> 62.5 µM
O=P([O-])(O)C(O)(C[n+]1cccc(-c2ccccc2)c1)P(=O)(O)O (stereo not drawn),"Geranylgeranyl pyrophosphate synthase (GGPS1, Homo sapiens, UniProt O95749)",enzyme activity,inhibitor,,,15.8 µM
CCOC(=O)C1CCN(C(=O)c2ccc(N(CC)Cc3cnc4nc(N)nc(N)c4n3)cc2)CC1,CYP2C9,enzyme activity,inhibitor,luciferase,,8.51 µM
CC(=O)c1cccc(/N=N/c2cc(/C=C/C(=O)O)ccc2O)c1,PLA2G5,enzyme activity,inhibitor,Ellman,,43.9 µM
O=S(=O)(Nc1ccc(-c2nc3cc(NS(=O)(=O)c4ccccc4Cl)ccc3o2)cc1)c1ccccc1Cl,MDH2,enzyme activity,inhibitor,,,> 62.5 µM
CCN(CC)CCOCCN(Cc1ccccc1)Cc1nc(Cc2ccccc2)no1,CXCR4,β-arrestin recruitment,,,,398 µM
COc1ccc2cc3[n+](cc2c1OC)CCc1cc2c(cc1-3)OCO2,CYP2C9,enzyme activity,inhibitor,,,0.7 µM
O=S(=O)(Nc1ccc(-c2nc3cc(NS(=O)(=O)c4ccc(Cl)s4)ccc3o2)cc1)c1ccc(Cl)c(C(F)(F)F)c1,MDH2,enzyme activity,inhibitor,,,> 62.5 µM
CNC(=O)c1cc2c(Oc3ccc(NC(=O)C4(C(=O)Nc5ccc(F)cc5)CC4)cc3)ccnc2cc1OC,NTRK3,enzyme activity,inhibitor,radiometric,,0.01 µM
O=C(Nc1ccc2[nH]nc(-c3ccncc3)c2c1)[C@@H]1CCN(CC(=O)N2CCN(c3ccc(-c4ncccn4)cc3)CC2)C1,"Mitogen-activated protein kinase 3 (MAPK3, Homo sapiens, UniProt P27361)",enzyme activity,inhibitor,radiometric,,0.0042 µM
C=CC(=O)Nc1ccc(N2CCC[C@@H](Nc3ncc(Cl)c(-c4c[nH]c5ccccc45)n3)C2)cc1C,CDK9 with cyclin T1,enzyme activity,inhibitor,FRET,,0.165 µM
